Cneo AK release = causes C. neoformans cell lysis; adenylate kinase release luminescence, 4 h; normalised: neutral wells 0, clomiphene wells 100; lysis activity, % at 15 µM; 360,000 tested, 0.2% active; AID 651654;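 active = mean lysis activity across replicates of at least 80%, whatever share of replicates individually reach that level; inactive = mean lysis activity below 80%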
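Assay system: log-phase C. neoformans yeast / Quantity: yeast cell density of 5 × 10^6 cells/mL / Medium: fresh YPD growth medium / Compound: single dose / Timing: static 4 h at 37 °C with compound, 1 h detection / Measured by: adenylate kinase release luminescence / Read-out: lysis from increased AK signal / Benchmarks: Clomiphene as positive lysis control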
S100A4 MyoIIA = blocks human S100A4 binding to myosin IIA peptide | S100A4/TAMRA-MyoIIA peptide fluorescence polarization | 360,000 tested, 0.14% active | inhibition, % at 10.7 µM;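 active = mean inhibition of at least 70% across replicates, with every replicate also reaching that level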
Target sequence (P26447 whole entry, looked up): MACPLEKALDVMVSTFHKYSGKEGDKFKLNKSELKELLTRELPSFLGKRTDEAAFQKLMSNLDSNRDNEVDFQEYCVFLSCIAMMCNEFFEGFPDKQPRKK
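incubation = readout 5 min after mixing, signal stable up to 60 min | system = S100A4 monomer protein | buffer or medium = HEPES pH 7.2 with CaCl2, KCl, NaCl, DTT, Triton | benchmarks = neutral control DMSO, positive control TFP | also added = fluorescent myosin IIA peptide, 5 nM | compound dosing = one concentration per compound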
Statin myotox sup = protects C2C12 myotubes from simvastatin toxicity; ATP luminescence, 48 h; scaled: DMSO 0, geranylgeraniol control 100; rescue of ATP level, % at 7.49 µM; 330,000 tested, 0.78% active;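 active = mean ATP rescue above about 67%, or every replicate alone reaching that limit, limit read from the data, passing the limit was not always enough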;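 also: myotubes were challenged with 10 µM simvastatin during compound exposure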
SIRT5 block = sirtuin-5 (human) deacylase inhibition; Purified SirT5, succinyl-peptide AMC, trypsin-coupled fluorescence; 330,000 tested, 1.1% active; Q9NXA8; inhibition, % at 15 µM; AID 652115; in the data active = inhibition above about 15%
Target sequence (Q9NXA8 whole entry, looked up): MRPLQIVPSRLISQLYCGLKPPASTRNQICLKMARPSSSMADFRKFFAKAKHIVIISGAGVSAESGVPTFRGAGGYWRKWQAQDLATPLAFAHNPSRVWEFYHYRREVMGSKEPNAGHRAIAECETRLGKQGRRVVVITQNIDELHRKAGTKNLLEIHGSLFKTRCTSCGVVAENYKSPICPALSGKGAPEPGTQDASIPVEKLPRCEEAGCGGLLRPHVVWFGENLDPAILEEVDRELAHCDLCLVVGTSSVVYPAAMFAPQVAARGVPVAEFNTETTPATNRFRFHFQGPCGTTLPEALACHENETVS
Ecoli rRNA inh = inhibits bacterial ribosomal RNA function over humanized ribosomes. GFP signal change (wild-type ribosome), % (no concentration beside the values). E. coli WT GFP vs humanized-ribosome RFP mutants, fluorescence, 24 h; hits give low values; DMSO median 0, no signal -100. 350,000 tested, 1.6% active. AID 720706;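 active = significant combined selectivity score with lowered wild-type GFP, culture density cut under 30%, mutant RFP and density less affected; inactive = any of these conditions unmet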
PGC1a acetyl inh = PGC1a acetylation modulation, inhibitor mode; 350,000 tested, 0.17% active; inhibition, % at 15.6 µM; AID 651687; U2OS PGC1a acetylation, AlphaScreen anti-acetyl-lysine; with virally co-expressed GCN5 acetyltransferase;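 active = every replicate shows inhibition of at least 40%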
Numbers stand for hits; - = inactive; . = no result given. Hits are enriched below; roughly 3% of the tested compounds scored in any of these assays.

SMILES	Cneo AK release	S100A4 MyoIIA	Statin myotox sup	SIRT5 block	Ecoli rRNA inh	PGC1a acetyl inh
Cc1cccc(C)c1NC(=O)c1nc(S(=O)(=O)Cc2ccccc2)ncc1Cl	-	-	134.7	-	-	.
CC(C)Cn1c(SC(C)C(=O)Nc2ccc(N3CCOCC3)cc2)nc2ccccc21 (stereo not drawn)	.	-	.	-	-	.
CC(=O)N(C[C@H]1N[C@H](CO)[C@H]1c1ccc(-c2ccc(F)cc2)cc1)C(C)C	-	-	-	-	-	-
Cc1ccc(-n2ncc3c(=O)[nH]c(SC(C)C)nc32)cc1	-	-	-	-	-	-
CC(C)CC1NC(=S)N(C2CCCCC2)C1=O (stereo not drawn)	-	.	-	.	.	-
CCOc1ccccc1NC(=O)C1CCN(c2ccc(S(=O)(=O)N3CCCC3)cc2)CC1	-	-	-	17.3	-	-
COc1ccc(C(=O)Nc2ccc3[nH]ccc3c2)cc1	.	-	.	.	-31	-
CCC(CO)Oc1cc(NC(=O)c2ccc(OC)cc2)c2ncn(C(C)C)c2c1 (stereo not drawn)	-	-	-	-	-20	-
Cc1ccc(N=c2c([N+](=O)[O-])nn(-c3ccccc3)n2O)c(C)c1	-	-	-	-	-25	-
CSc1nnc(-c2cc(Br)ccc2N=Cc2c(C)[nH]n(-c3ccccc3)c2=O)c(=O)[nH]1	.	-	.	.	-25	-
O=C(CC1(c2ccc(Cl)cc2)C2CC3CC(C2)CC1C3)NCCO (stereo not drawn)	.	-	.	-	-42	-
COC(=O)C(NC(=O)c1ccccc1)(Nc1nc(C)cs1)C(F)(F)F (stereo not drawn)	-	-	-	-	-42	-
O=C(CN1CCN(C(=O)c2ccco2)CC1)Nc1cc(C(F)(F)F)ccc1Cl	-	.	104	.	.	-
CSc1ccccc1NC(=O)c1ccccc1N(C)S(C)(=O)=O	-	.	-	.	.	-
O=C(CSc1ncn(-c2ccccc2)n1)Nc1ccc2c(c1)OCCO2	-	.	101	.	.	-
COc1ccc(-c2c(C(=O)c3ccccc3)[nH]c(N)c2C(=O)NCc2ccccc2)cc1OC	.	-	.	-	-36	.
C[C@H]1CN([C@@H](C)CO)C(=O)Cc2cc(NC(=O)CCCCCC(=O)Nc3ccccc3N)ccc2O[C@H]1CN(C)Cc1ccc(Oc2ccccc2)cc1	-	-	104	20	-	-
COc1ccc(CN(C)C[C@@H]2OCCCC[C@@H](C)Oc3ccc(NS(=O)(=O)c4cn(C)cn4)cc3C(=O)N([C@@H](C)CO)C[C@H]2C)cc1	-	-	.	-	-	-
Cc1nn(-c2ccccc2)c(Cl)c1/C=C1\SC(=S)N(CCCCCC(=O)O)C1=O	.	-	-	-	-32	-
CCC(/C=C1\Sc2ccc(OC)cc2N1CCO)=C\c1sc2ccc(OC)cc2[n+]1CCO	-	-	-	-	-	-
COCCCn1c(SCC(=O)NCc2ccco2)nc2sc3c(c2c1=O)CCC3	-	.	132	.	.	-
CCOC(=O)c1[nH]c2ccccc2c1NC(=O)NC(C)C	-	-	.	-	-	-
COCCN(Cc1ccccc1)C(=O)c1cc(-c2ccc(OC)c(OC)c2)nc2ccccc12	-	-	.	-	-31.0	.
Cc1cccc(NC(=O)c2cc(-c3ccc(C)c(C)c3O)n[nH]2)c1	-	-	-	-	-17	-
CC(=O)N(Cc1ccc(F)cc1)Cc1nc2ccccc2c(=O)[nH]1	-	-	-	-	-	-
SMILES	Cneo AK release	S100A4 MyoIIA	Statin myotox sup	SIRT5 block	Ecoli rRNA inh	PGC1a acetyl inh
c1ccc(-n2c(SCc3ccncc3)nnc2-c2ccco2)cc1	-	.	-	.	.	-
O=C(NCC1CC1)[C@@H]1[C@@H](CO)[C@@H]2Cn3c(cccc3=O)[C@H]1N2CCc1ccccc1	-	-	-	-	-	.
C[C@H](CO)N1C[C@H](C)[C@@H](CN(C)C(=O)Cc2ccccc2)Oc2cc(C#Cc3ccccc3F)ccc2S1(=O)=O	-	-	-	-	-	-
Cc1ccc(C(=O)NNc2c3ccccc3nc3ccccc23)cc1	-	-	.	-	-	-
CO[C@H]1CN(C)C(=O)c2cc(NS(=O)(=O)c3cccc(F)c3)ccc2OC[C@H](C)N(Cc2cc(F)ccc2F)C[C@@H]1C	-	-	-	16	-	-
COCC#Cc1ccc2c(c1)O[C@@H](CN(C)S(=O)(=O)c1ccc(F)cc1)[C@H](C)CN([C@@H](C)CO)S2(=O)=O	-	-	-	-	-	-
C[C@@H]1CN([C@H](C)CO)C(=O)c2ccccc2-c2ccccc2CO[C@@H]1CN(C)C(=O)C1CC1	.	.	.	.	-	.

High-throughput results (PubChem BioAssay)
